Data: ChEMBL document CHEMBL4251594, “Design and synthesis of sulfonamidophenylethylureas as novel cardiac myosin activator” (Eur J Med Chem, 2018)

Key:
Bos taurus = species on record: Bos taurus; experiment: Activation of actin-stimulated bovine cardiac myosin S1 fragment ATPase activity in sarcomere at 10 uM after 10 mins by spectrophotometric analysis relative to control
Oryctolagus cuniculus = species on record: Oryctolagus cuniculus; experiment: Activation of actin-stimulated rabbit skeletal muscle myosin S1 fragment ATPase activity at 100 uM after 10 mins by spectrophotometric analysis relative to control
Gallus gallus = species on record: Gallus gallus; experiment: Activation of actin-stimulated chicken gizzard smooth muscle myosin S1 fragment ATPase activity at 100 uM after 10 mins by spectrophotometric analysis relative to control
Rattus norvegicus [1] = experiment: Positive inotropic activity in Sprague-Dawley rat heart assessed as increase in left ventricle fractional shortening at 2 to 16 ug/kg/min infused for 3 mins by echocardiographic analysis; type: functional
Procedure, shortened: (§1)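 Seven-week-old male Sprague-Dawley rats; dosing via internal jugular vein central line, infused at 0, 2, 4, 8 and 16 µg/kg/min for 3 minutes from a 40 µg/mL final solution (concentration checked by HPLC against three standards). M-mode echocardiography at baseline and 16 µg/kg/min with a 25 MHz transducer; percent rise in LV fractional shortening and ejection fraction.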

Rattus norvegicus [2] = experiment: Positive inotropic activity in Sprague-Dawley rat heart assessed as increase in ejection fraction at 2 to 16 ug/kg/min infused for 3 mins by echocardiographic analysis; type: functional; procedure, shortened: as §1
Cardiac muscle cell [3] = experiment: Positive inotropic activity in Sprague-Dawley rat ventricular myocytes assessed as change in ventricular cell contractility by measuring cell shortening at 5 uM; type: functional
Cardiac muscle cell [4] = experiment: Positive inotropic activity in Sprague-Dawley rat ventricular myocytes assessed as change in ventricular cell contractility by measuring cell shortening at 1 uM; type: functional
[5] = Aqueous solubility of the compound in water; type: physicochemical; settings: buffer

SMILES: CN(C)S(=O)(=O)c1ccc(C2CCN(C(=O)NCCCc3ccccc3)CC2)cc1
- Activity (Bos taurus): 85.1%

SMILES: O=C(NCCCc1ccccc1)NCCc1ccc(Cl)cc1Cl
- Activity (Bos taurus): 37.3%

SMILES: COc1ccc(CCCNC(=O)NCCc2ccc(OC)c(OC)c2)cc1
- Activity (Bos taurus): 38.4%

SMILES: Cc1ccc2c(c1)C(=O)[C@]1(O)CCN(c3ccccc3)C1=N2
- Activity (Oryctolagus cuniculus): -50.7%
- Activity (Gallus gallus): -35.7%

SMILES: CN(C)S(=O)(=O)c1ccc(C2CCN(C(=O)NCc3ccccc3)CC2)cc1
- Activity (Bos taurus): 36.9%

SMILES: CN(CCCc1ccccc1)C(=O)NCCc1ccc(S(=O)(=O)N(C)C)cc1
- Activity (Bos taurus): 47.6%
- Activity (Rattus norvegicus [1]): 23.19%
- Activity (Rattus norvegicus [2]): 15.47%

SMILES: O=C(NCCCc1ccccc1)NCCc1ccc(C(=O)O)cc1
- Activity (Bos taurus): 40.6%

SMILES: COc1ccc(CCNC(=O)NCCCc2ccccc2)cc1
- Activity (Bos taurus): 40%

SMILES: CN(C)c1ccc(CCNC(=O)NCCCc2ccccc2)cc1
- Activity (Bos taurus): 45.3%

SMILES: COc1ccc(CNC(=O)NCCCc2ccccc2)cc1
- Activity (Bos taurus): 25.4%

SMILES: CN(C)S(=O)(=O)c1ccc(CNC(=O)NCCCc2ccccc2)cc1
- Activity (Bos taurus): 34.5%

SMILES: CC(C)c1ccc(CCNC(=O)NCCCc2ccccc2)cc1
- Activity (Bos taurus): 33.3%

SMILES: O=C(NCCCc1ccc(F)cc1)NCc1ccccc1
- Activity (Bos taurus): 9.5%

SMILES: COc1cccc(CCNC(=O)NCCCc2ccccc2)c1
- Activity (Bos taurus): 35%

SMILES: O=C(NCCCc1ccccc1)NCCc1ccc(F)cc1
- Activity (Bos taurus): 38.6%

SMILES: COc1ccc(CNC(=O)NCCCc2ccccc2)cc1OC
- Activity (Bos taurus): 38.8%

SMILES: Nc1ccc(CCNC(=O)NCCCc2ccccc2)cc1
- Activity (Bos taurus): 55.2%
- Activity (Rattus norvegicus [1]): 6.37%
- Activity (Rattus norvegicus [2]): 4.16%

SMILES: O=C(NCCCc1ccccc1)NCc1ccccc1
- Activity (Bos taurus): 53.3%
- Activity (Oryctolagus cuniculus): 1.4%
- Activity (Gallus gallus): -3.7%
- Activity (Rattus norvegicus [1]): 30.04%
- Activity (Rattus norvegicus [2]): 18.27%
- Activity (Cardiac muscle cell [3]): 25.3%

SMILES: O=C(NCCCc1ccccc1)NCCc1ccc([N+](=O)[O-])cc1
- Activity (Bos taurus): 56.2%

SMILES: CN(C)S(=O)(=O)c1ccc(CNC(=O)N2CCC(c3ccccc3)CC2)cc1
- Activity (Bos taurus): 27.6%

SMILES: O=C(NCCCc1ccccc1)NCCc1ccccc1F
- Activity (Bos taurus): 65.4%
- Activity (Rattus norvegicus [1]): 12.52%
- Activity (Rattus norvegicus [2]): 8.76%

SMILES: COc1ccc(CCNC(=O)NCCCc2ccccc2)cc1OC
- Activity (Bos taurus): 122%
- Activity (Oryctolagus cuniculus): -2.4%
- Activity (Gallus gallus): 4.3%
- Activity (Rattus norvegicus [1]): 23.97%
- Activity (Rattus norvegicus [2]): 15.87%
- Activity (Cardiac muscle cell [3]): 22.2%

SMILES: CCN(CCc1ccc(S(=O)(=O)N(C)C)cc1)C(=O)NCCCc1ccccc1
- Activity (Bos taurus): 39.5%

SMILES: NS(=O)(=O)c1ccc(CCNC(=O)NCCCc2ccccc2)cc1
- Activity (Bos taurus): 41.9%
- Activity (Rattus norvegicus [1]): 11.24%
- Activity (Rattus norvegicus [2]): 7.23%

SMILES: NS(=O)(=O)c1ccc(NC(=O)NCCCc2ccccc2)cc1
- Activity (Bos taurus): 31.8%

SMILES: COC(=O)N1CCN(Cc2cccc(NC(=O)Nc3ccc(C)nc3)c2F)CC1 [OMECAMTIV MECARBIL]
- Activity (Bos taurus): 58%
- Activity (Oryctolagus cuniculus): 2.8%
- Activity (Gallus gallus): -5.5%
- Activity (Rattus norvegicus [1]): 20.32%
- Activity (Rattus norvegicus [2]): 13.35%
- Activity (Cardiac muscle cell [4]): 33.8%

SMILES: CN(C)S(=O)(=O)c1ccc(CCNC(=O)NCCCc2ccccc2)cc1
- Activity (Bos taurus): 91.6%
- Activity (Oryctolagus cuniculus): -3.8%
- Activity (Gallus gallus): -1.9%
- Activity (Rattus norvegicus [1]): 17.62%
- Activity (Rattus norvegicus [2]): 11.55%
- Activity (Cardiac muscle cell [3]): 47.9%

SMILES: NS(=O)(=O)c1ccc(CCNC(=O)NCCCc2ccc(F)cc2)cc1
- Activity (Bos taurus): 19.1%

SMILES: NS(=O)(=O)c1ccc(CNC(=O)NCCCc2ccccc2)cc1
- Activity (Bos taurus): 39.6%

SMILES: CC(C)N(CCc1ccc(S(=O)(=O)N(C)C)cc1)C(=O)NCCCc1ccccc1
- Activity (Bos taurus): 38.1%

SMILES: CN(C)S(=O)(=O)c1ccc(CCNC(=O)N2CCC(c3ccccc3)CC2)cc1
- Activity (Bos taurus): 40.7%

SMILES: CN(C)S(=O)(=O)c1ccc(CCCNC(=O)NCc2ccccc2)cc1
- Activity (Bos taurus): 20.8%

SMILES: COc1ccc(CCNC(=O)NCCCCc2ccccc2)cc1OC
- Activity (Bos taurus): 32.5%

SMILES: COc1ccc(CCCNC(=O)NCc2ccccc2)cc1
- Activity (Bos taurus): 30.5%

SMILES: COc1ccccc1CCNC(=O)NCCCc1ccccc1
- Activity (Bos taurus): 95.1%
- Activity (Oryctolagus cuniculus): 3.5%
- Activity (Gallus gallus): 5.3%
- Activity (Rattus norvegicus [1]): 20.47%
- Activity (Rattus norvegicus [2]): 13.58%
- Activity (Cardiac muscle cell [3]): 19.7%

SMILES: Cc1ccc(CCNC(=O)NCCCc2ccccc2)cc1
- Activity (Bos taurus): 73.8%
- solubility [5]: Insoluble

SMILES: O=C(NCCCc1ccccc1)NCCc1ccc(Cl)cc1
- Activity (Bos taurus): 31%

SMILES: CN(C)S(=O)(=O)c1ccc(CCNC(=O)NCCCc2ccc(F)cc2)cc1
- Activity (Bos taurus): 20.6%

SMILES: NS(=O)(=O)c1ccc(CCNC(=O)NCCCc2ccc(Cl)cc2)cc1
- Activity (Bos taurus): 37.9%

SMILES: CN(C)S(=O)(=O)c1ccc(C2CCN(C(=O)NCCc3ccccc3)CC2)cc1
- Activity (Bos taurus): 32.6%

SMILES: CN(CCCc1ccccc1)C(=O)N(C)CCc1ccc(S(=O)(=O)N(C)C)cc1
- Activity (Bos taurus): 69%
- Activity (Rattus norvegicus [1]): 0.46%
- Activity (Rattus norvegicus [2]): 0.27%

SMILES: NS(=O)(=O)c1ccc(CCNC(=O)NCCCCc2ccccc2)cc1
- Activity (Bos taurus): 36.6%

SMILES: COc1ccc(CCCNC(=O)NCCc2ccc(S(N)(=O)=O)cc2)cc1
- Activity (Bos taurus): 34.8%

SMILES: CCN(CCCc1ccccc1)C(=O)N(CC)CCc1ccc(S(=O)(=O)N(C)C)cc1
- Activity (Bos taurus): 30.3%

SMILES: CN(CCc1ccc(S(=O)(=O)N(C)C)cc1)C(=O)NCCCc1ccccc1
- Activity (Bos taurus): 52.3%
- Activity (Rattus norvegicus [1]): 38.96%
- Activity (Rattus norvegicus [2]): 24.19%

SMILES: O=C(NCCCc1ccccc1)NCCc1ccccc1
- Activity (Bos taurus): 51.1%
- Activity (Oryctolagus cuniculus): -2.1%
- Activity (Gallus gallus): -4.7%
- Activity (Rattus norvegicus [1]): 18.9%
- Activity (Rattus norvegicus [2]): 12.15%
- Activity (Cardiac muscle cell [3]): 20.8%

SMILES: CC(C)N(CCc1ccc(S(=O)(=O)N(C)C)cc1)C(=O)N(C)CCCc1ccccc1
- Activity (Bos taurus): 40.6%

SMILES: COc1ccc(S(N)(=O)=O)c(CCNC(=O)NCCCc2ccccc2)c1
- Activity (Bos taurus): 29.4%
